Test results from publication PMC4759708 (CPT: Pharmacometrics & Systems Pharmacology, 2015).
Values joined by “and” are separate entries in the source; they are usually repeats but may differ in a detail not shown here. Identical values can stand only once. Like-named read-outs stand apart in the source and are kept apart here.

Tests used:
[1] = tested on: LPS-stimulated TNFα release; conditions: read-out: IC50, TNFα release in the same (human whole blood) assay; cited from earlier work
[2] = Tissue distribution in pigmented and albino rats; format: in vivo; conditions: pigmented vs albino, unpublished data
[3] = COPD patients; intermittent short-term dosing 75 mg on days 1 and 6; cited from earlier work
p38α [4] = molecular target: T1, p38α (Homo sapiens, UniProt Q16539); assay: In-house p38α inhibition, ELISA; format: biochemical; conditions: read-out: IC50 on p38α (ELISA); in-house studies
T1 sequence (Q16539 whole entry): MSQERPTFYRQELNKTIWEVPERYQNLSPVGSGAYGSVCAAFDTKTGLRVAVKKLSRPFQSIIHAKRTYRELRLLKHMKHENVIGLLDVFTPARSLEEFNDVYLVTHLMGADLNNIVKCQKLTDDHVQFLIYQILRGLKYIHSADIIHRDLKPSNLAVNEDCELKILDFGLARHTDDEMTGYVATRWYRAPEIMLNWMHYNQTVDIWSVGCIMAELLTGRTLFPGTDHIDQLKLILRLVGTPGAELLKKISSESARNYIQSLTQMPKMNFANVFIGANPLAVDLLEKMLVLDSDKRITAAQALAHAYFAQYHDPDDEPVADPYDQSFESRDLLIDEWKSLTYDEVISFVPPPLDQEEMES

serum levels of TNFα = assay: Serum TNFα levels after in vivo intravenous LPS challenge; design: species or system human; conditions: data not shown
Procedure, shortened: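 Healthy subjects received a single oral dose, then an intravenous LPS challenge, and serum TNFα was measured. They fasted 10 h before dosing and 4 h after. Apart from the dosing fluid, no fluid was allowed from 2 h before to 2 h after dosing.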

[5] = tested on: ex vivo LPS-induced TNFα secretion; format: in vivo, human
Procedure, shortened: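 Healthy adults received randomized, double-blind, placebo-controlled oral doses: ascending single doses of 0.1–75 mg, or once daily for 14 days. Blood was challenged with LPS ex vivo and TNFα measured. An indirect response model with negative feedback on outflow and a 24-h oscillatory baseline was fitted to drug and placebo data together. Individual Bayesian PK estimates served as input. IC50 was a fraction of predose baseline. Bootstrap used 500 iterations.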

[6] = tested on: LPS-stimulated TNFα release; assay: LPS-stimulated TNFα release in the human whole blood assay; format: cell-based
[7] = Population pharmacokinetics of oral BCT197 in healthy volunteers; format: in vivo, human
Procedure, shortened: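 Healthy male and non-childbearing female volunteers aged 18–50 y (BMI 18–30 kg/m²) took ascending single doses or once-daily doses for 14 days. Oral solution was used for 0.1–3 mg and tablets for ≥5 mg. Plasma drug was fitted by nonlinear mixed-effects modelling (FOCE Lindström Bates), with lognormal between-subject variability and tablet mixed zero/first-order absorption. Bootstrap used 500 iterations.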

P-glycoprotein = P-glycoprotein (Homo sapiens, UniProt P08183); assay: Caco-2 model of intestinal uptake/efflux; format: in vitro ADME; conditions: unpublished data
P-glycoprotein, sequence (P08183 whole entry): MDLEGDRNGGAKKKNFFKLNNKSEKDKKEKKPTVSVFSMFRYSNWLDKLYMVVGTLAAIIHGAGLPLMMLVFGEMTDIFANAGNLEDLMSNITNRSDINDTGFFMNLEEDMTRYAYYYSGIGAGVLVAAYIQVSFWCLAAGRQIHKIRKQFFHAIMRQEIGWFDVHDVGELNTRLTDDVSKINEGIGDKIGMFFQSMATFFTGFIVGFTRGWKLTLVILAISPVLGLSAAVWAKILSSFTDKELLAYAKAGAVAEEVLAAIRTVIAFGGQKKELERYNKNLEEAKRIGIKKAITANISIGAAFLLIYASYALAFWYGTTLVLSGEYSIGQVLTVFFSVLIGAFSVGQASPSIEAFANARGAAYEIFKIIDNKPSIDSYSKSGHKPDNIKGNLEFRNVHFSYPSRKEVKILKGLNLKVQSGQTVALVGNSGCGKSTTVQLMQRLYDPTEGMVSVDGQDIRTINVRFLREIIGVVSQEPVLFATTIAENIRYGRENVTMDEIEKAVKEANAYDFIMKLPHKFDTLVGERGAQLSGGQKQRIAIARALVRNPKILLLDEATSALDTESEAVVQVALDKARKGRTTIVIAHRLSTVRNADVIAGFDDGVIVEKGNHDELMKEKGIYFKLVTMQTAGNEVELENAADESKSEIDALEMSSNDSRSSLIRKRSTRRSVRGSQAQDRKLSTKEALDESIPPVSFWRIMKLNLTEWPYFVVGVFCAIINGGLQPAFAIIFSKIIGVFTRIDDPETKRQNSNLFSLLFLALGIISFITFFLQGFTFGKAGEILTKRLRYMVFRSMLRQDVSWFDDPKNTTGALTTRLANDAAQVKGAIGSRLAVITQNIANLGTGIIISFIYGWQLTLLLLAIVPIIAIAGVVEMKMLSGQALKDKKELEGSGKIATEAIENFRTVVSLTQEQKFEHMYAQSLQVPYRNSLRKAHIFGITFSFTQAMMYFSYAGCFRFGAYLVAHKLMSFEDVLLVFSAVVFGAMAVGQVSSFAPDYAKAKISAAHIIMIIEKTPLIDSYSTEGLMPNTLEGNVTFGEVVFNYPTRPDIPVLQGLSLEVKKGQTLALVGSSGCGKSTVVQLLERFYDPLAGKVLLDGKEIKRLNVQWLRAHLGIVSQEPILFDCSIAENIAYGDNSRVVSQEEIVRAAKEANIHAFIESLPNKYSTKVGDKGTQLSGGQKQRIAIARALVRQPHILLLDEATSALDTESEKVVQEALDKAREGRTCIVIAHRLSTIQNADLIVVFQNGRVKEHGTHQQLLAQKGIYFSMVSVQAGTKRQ

p38α [8] = molecular target: T1, p38α; assay: In-house p38α inhibition, radiometric; format: biochemical; conditions: read-out: IC50 on p38α (radiometric); in-house studies
[9] = Safety and tolerability in healthy subjects; format: in vivo, human; conditions: data not shown
Thermodynamic solubility = format: physicochemical
[10] = tested on: LPS-stimulated TNFα ex vivo; conditions: patients treated, same bioassay; cited from earlier work
[11] = population mean, final estimate

Compound: CNC(=O)c1ccc(C)c(-n2c(C)cc(OCc3ccc(F)cc3F)c(Br)c2=O)c1 [PH‐797804]
- IC50 [1]: 85 nM

Compound: Cc1ccc(C(=O)NC2CC2)cc1-n1ncc(C(=O)c2cccc(C#N)c2)c1N [BCT197]
- tissue distribution / retention in melanin-containing tissues [2]: remained much longer detectable in the skin and eye of the pigmented but not albino animal
- lung function (FEV1) [3]: marked improvement
- IC50 (p38α [4]): 12 nM
- inhibition of serum levels of TNFα following in vivo intravenous LPS challenge (serum levels of TNFα; single oral administration of 20 mg): 96%
- inhibition of serum levels of TNFα following in vivo intravenous LPS challenge (serum levels of TNFα; single oral administration of 75 mg): 97%
- IC50, concentration at half maximum inhibition ([5]; bootstrap median and 90% CI): 44.3 [30.6;65.5] µg/L
- Imax, maximum inhibition ([5]; bootstrap median and 90% CI): 0.668 [0.6121;0.752]
- Kout, first order degradation rate of drug response ([5]; bootstrap median and 90% CI): 0.353 [0.170;0.592] 1/h
- Ktol, first order production rate of negative feedback ([5]; bootstrap median and 90% CI): 0.00281 [0.00173;0.00529] 1/h
- Maximum inhibition from baseline (Imax), plateau in the typical individual ([5]; ex vivo LPS-induced TNFα secretion): about 66%
- t1/2,ktol (rate constant governing tolerance) ([5]; human, in vivo): 252 h
- Imax, maximum inhibition [5, 11]: 0.663
- Kout, first order degradation rate of drug response [5, 11]: 0.348 h⁻¹
- Ktol, first order production rate of negative feedback [5, 11]: 0.00276 h⁻¹
- IC50, concentration at half maximum inhibition ([5]; population mean, final estimate, plasma concentration, modeled as fraction of predose baseline): 44 µg/L and 44.3 µg/L
- t1/2,kout (hysteresis in drug effect) ([5]; single dose): 2 h
- IC50 ([6]; read-out: IC50 (total drug), LPS-stimulated TNFα release, human whole blood assay, total drug): 51 nM
- IC50 ([6]; read-out: free IC50, LPS-stimulated TNFα release, human whole blood assay, free drug): 24 nM
- Bmax, total binding capacity (tissue binding) ([7]; bootstrap median and 90% CI): 507 [308;806] µg
- K1b, first order transfer rate from central compartment into shunt compartment ([7]; bootstrap median and 90% CI): 0.0105 [0.00791;0.0132] 1/h
- Kt=Kint1, first-order oral absorption rate constant of tablet ([7]; bootstrap median and 90% CI): 1.13 [0.934;1.42] 1/h
- Rate, zero order oral absorption rate (tablet) ([7]; bootstrap median and 90% CI): 2310 [2170;2530] µg/h
- V1/F, volume of central compartment ([7]; bootstrap median and 90% CI): 71.5 [58.1;98.7] L
- fc, fraction of oral dose (tablet) absorbed in a zero-order fashion ([7]; bootstrap median and 90% CI): 0.342 [0.291;0.392]
- CL/F, oral drug clearance ([7]; bootstrap median and 90% CI, 500 iterations): 1.77 [1.47;2.05] L/h
- rise in drug levels in reaching steady-state ([7]; once-daily regimen, on average): 3 fold
- time of double peak behavior postdose ([7]; plasma concentration profile): 18 to 24 h
- Bmax, total binding capacity (tissue binding) [7, 11]: 500 µg
- K1b, first order transfer rate from central compartment into shunt compartment [7, 11]: 0.0106 h⁻¹
- Kt=Kint1, first-order oral absorption rate constant of tablet [7, 11]: 1.12 h⁻¹
- V1/F, volume of central compartment [7, 11]: 71.9 L
- V2/F, volume of peripheral compartment [7, 11]: 25.5 L
- CL/F, oral drug clearance ([7]; population mean, final estimate, healthy volunteers, oral 0.1-75 mg): 1.76 L/h
- fc, fraction of oral dose (tablet) absorbed in a zero-order fashion ([7]; population mean, final estimate, modeled in logit domain and back transformed): 0.344
- Ks, first-order oral absorption rate constant of solution ([7]; population mean, fixed): 5 (fixed) 1/h
- Tlag, absorption lag time ([7]; population mean, fixed): 0.232 (fixed) h
- Tpump, shunt compartment emptying lag time ([7]; population mean, fixed): 18 (fixed) h
- fraction (fc) of dose absorbed by the first-order process ([7]; tablets, mixed-order absorption model, on average): 66%
- saturation of low-affinity efflux pump, most likely P-glycoprotein (P-glycoprotein): not saturated up to 0.1 mg/mL
- IC50 (p38α [8]): 37 nM
- Tolerability, continuous dosing ([9]; continuous dosing of 10 mg): acneiform skin rashes
- Tolerability, single high doses ([9]; single high doses up to 75 mg): well tolerated
- pH-independent thermodynamic solubility (Thermodynamic solubility): ~0.2 mg/mL

Compound: Cc1c(F)cc(C(=O)NC2CC2)cc1-c1ccc(C(=O)NCC(C)(C)C)cn1 [losmapimod]
- IC50 [1]: 25 nM

Compound: O=C(Nc1c(Cl)cncc1Cl)c1ccc(OC(F)F)c(OCC2CC2)c1 [rofluminast, roflumilast]
- TNFα levels ex vivo [10]: significant suppression
